Common to all, as to format: functional
Settings in all cases: route intraperitoneal

The subject of experiment [1] is Mus musculus. Nature of the experiment: Neuropharmacological effect in albino mouse assessed as endurance time at 3 mg/kg, ip after 45 mins by rotarod test. The essentials:
(§1)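 For the rotarod, the cylinder was 6 cm diameter, 30 cm high and turned at 12 rpm. Male albino mice were trained the day before to stay on for 300 s, and those not reaching this were excluded. Endurance time (max 300 s) was measured 30, 45, 60 and 90 min after ip drug in DMSO or vehicle. Five mice per group; mean ± SEM.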
A general note: Falling from the rotarod earlier than controls is read as motor impairment.

In experiment [2] the test system is Mus musculus. Nature of the experiment: Neuropharmacological effect in albino mouse assessed as endurance time at 3 mg/kg, ip after 60 mins by rotarod test. Put shortly: as §1
Experiment [3] has as its system Mus musculus. The experiment in a line: Neuropharmacological effect in albino mouse assessed as endurance time at 3 mg/kg, ip after 90 mins by rotarod test. The essentials:
as §1

Experiment [4] has as its system Mus musculus. Nature of the experiment: Muscle relaxant activity in albino mouse at 3 mg/kg, ip after 30 mins by traction test. Also noted: scale not given: the % may be the effect or the level left. The essentials: (§2)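 Traction test in male albino mice (20–25 g), five per group, given drug ip in DMSO. Success required touching the wire with at least one hind paw within 5 s; otherwise scored as failure. Mice were tested 30, 45, 60 and 90 min after dosing, immediately before the rotarod. Results are % successful, mean ± SEM.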

The test system of experiment [5] is Mus musculus. Nature of the experiment: Muscle relaxant activity in albino mouse at 3 mg/kg, ip after 45 mins by traction test. Also on record: scale not given: the % may be the effect or the level left. Put shortly:
as §2

Experiment [6] concerns Mus musculus. Nature of the experiment: Muscle relaxant activity in albino mouse at 3 mg/kg, ip after 60 mins by traction test. Also on record: scale not given: the % may be the effect or the level left. The essentials:
as §2

Experiment [7] concerns Mus musculus. The experiment in a line: Muscle relaxant activity in albino mouse at 3 mg/kg, ip after 90 mins by traction test. Also on record: scale not given: the % may be the effect or the level left. Put shortly: as §2
In experiment [8] the test system is Mus musculus. Nature of the experiment: Analgesic activity in albino mouse assessed as retention latency at 3 mg/kg, ip after 30 mins by hot plate test. Put shortly:
(§3)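 Male albino mice (20–25 g), five per group, given drug in DMSO ip; vehicle controls got DMSO alone. Mice were placed in a glass cylinder on a 54 °C metal plate. Latency to hind-paw lick or jump was recorded, with a 30 s cut-off. Testing was 30, 45, 60 and 90 min post-injection. Values are mean ± SEM.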
(In general: In hot-plate and tail-flick tests a longer latency is read as antinociception.)

Experiment [9] has as its system Mus musculus. Nature of the experiment: Analgesic activity in albino mouse assessed as retention latency at 3 mg/kg, ip after 45 mins by hot plate test. The essentials: as §3
The test system of experiment [10] is Mus musculus. Nature of the experiment: Analgesic activity in albino mouse assessed as retention latency at 3 mg/kg, ip after 60 mins by hot plate test. Put shortly: as §3
For experiment [11], the system named is Mus musculus. Nature of the experiment: Analgesic activity in albino mouse assessed as retention latency at 3 mg/kg, ip after 90 mins by hot plate test. Put shortly: as §3
The subject of experiment [12] is Mus musculus. The experiment in a line: Neuropharmacological effect in albino mouse assessed as spontaneous locomotor activity at 3 mg/kg, ip after 30 mins. The essentials:
(§4)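 Male albino mice (20–25 g), five per group, got ip drug in DMSO or DMSO vehicle and went back to their home cages. After 30, 45, 60 or 90 min each was placed alone in a Plexiglas box and spontaneous locomotor activity was recorded. Tests were run in the morning. Values are mean ± SEM.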

Experiment [13] deals with Mus musculus. Nature of the experiment: Neuropharmacological effect in albino mouse assessed as spontaneous locomotor activity at 3 mg/kg, ip after 45 mins. Put shortly: as §4
The subject of experiment [14] is Mus musculus. The experiment in a line: Neuropharmacological effect in albino mouse assessed as spontaneous locomotor activity at 3 mg/kg, ip after 60 mins. The essentials: as §4
Experiment [15] deals with Mus musculus. Nature of the experiment: Neuropharmacological effect in albino mouse assessed as spontaneous locomotor activity at 3 mg/kg, ip after 90 mins. The essentials:
as §4

The test system of experiment [16] is Mus musculus. Nature of the experiment: Neuropharmacological effect in albino mouse assessed as endurance time at 3 mg/kg, ip after 30 mins by rotarod test. The essentials: as §1
Experiment [17] concerns Mus musculus. Nature of the experiment: Decrease in cognitive impairment in albino mouse assessed as retention latency at 3 mg/kg, ip after 30 mins by passive avoidance reflex test. The essentials: (§5)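 Passive avoidance in male albino mice (20–25 g), five per group, housed singly from the day before training. Drug in DMSO was given ip 30, 45, 60 or 90 min before the training trial. Mice were put in the light side of a two-compartment apparatus and the door to the dark side was opened. The retention test next day used the shock generator off. Latency reported as mean ± SEM.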

The subject of experiment [18] is Mus musculus. The experiment in a line: Decrease in cognitive impairment in albino mouse assessed as retention latency at 3 mg/kg, ip after 45 mins by passive avoidance reflex test. Put shortly:
as §5

Experiment [19] has as its system Mus musculus. Nature of the experiment: Decrease in cognitive impairment in albino mouse assessed as retention latency at 3 mg/kg, ip after 60 mins by passive avoidance reflex test. The essentials:
as §5

Experiment [20] has as its system Mus musculus. The experiment in a line: Decrease in cognitive impairment in albino mouse assessed as retention latency at 3 mg/kg, ip after 90 mins by passive avoidance reflex test. The essentials: as §5
The subject of experiment [21] is Mus musculus. Nature of the experiment: Neuropharmacological effect in albino mouse assessed as onset of loss of righting reflex at 3 mg/kg, ip. Put shortly:
(§6)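 Male albino mice (20–25 g), five per group, injected ip (drug in DMSO). Loss of righting reflex was inability to right within 30 s, after which mice were laid supine in a 90° trough. Return was righting twice within 1 min. Onset was recorded, and duration was the time from loss to return. Values are mean ± SEM.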

Experiment [22] concerns Mus musculus. The experiment in a line: Neuropharmacological effect in albino mouse assessed as duration of loss of righting reflex at 3 mg/kg, ip. Put shortly: as §6

For `CCCCCCCC1=NCC(c2ccc(Cl)cc2)CC(=O)O1` (stereo unspecified), the Activity in [1] is listed as 300 s; in experiment [2] it was 300 s; in experiment [3] it was 300 s; in experiment [4] it was 100%; in [5], 100%; in experiment [6] it was 100%. The Activity in experiment [7] amounted to 100%; in experiment [8], 8.12 s; in experiment [9] it was 8.22 s; in [10], 9.23 s; in experiment [11], 9.33 s; in experiment [12], 45.24 m. For the same compound, the Activity in experiment [13] is given as 43.46 m; in experiment [14] it was 42.79 m; in experiment [15] it was 40.13 m; in experiment [16], 300 s; in experiment [17] it was 163.23 s; in [18] it was 163.23 s. The results for the Activity in experiment [19] and in experiment [20] were 160.43 s and 164.56 s, respectively.

`CCCCCCCCC1=NCC(c2ccc(Cl)cc2)CC(=O)O1` (stereo unspecified): the Activity in experiment [1] is 300 s; in experiment [2], 300 s; in [3] it was 300 s; in experiment [4], 100%; in experiment [5] it was 100%; in experiment [6], 100%. Moreover, the Activity in [7] stood at 100%; in [8] it was 8.12 s; in [9], 8.22 s; in [10], 9.23 s; in [11] it was 9.33 s; in experiment [12], 45.24 m. Moreover, the Activity in experiment [13] is listed as 43.46 m; in experiment [14], 42.79 m; in experiment [15], 40.13 m; in experiment [16], 300 s; in experiment [17] it was 163.33 s; in experiment [18], 163.23 s. In addition, the values for the Activity in [19] and in experiment [20] were 160.43 s and 164.56 s, respectively.

In the case of `CC1=NCC(c2ccc(Cl)cc2)CC(=O)O1` (stereo unspecified), the Activity in [1] worked out at 300 s; in experiment [2], 300 s; in experiment [3], 300 s; in experiment [4], 100%; in experiment [5], 100%; in experiment [6], 100%. The Activity stood at 100% in experiment [7]; 8.12 s in experiment [8]; 8.22 s in [9]; 9.22 s in experiment [10]; 9.33 s in [11]; 45.24 m in experiment [12]. For the same compound, the Activity turned out to be 43.46 m in experiment [13]; 42.79 m in experiment [14]; 40.13 m in experiment [15]; 300 s in [16]; 163.23 s in experiment [17]; 163.23 s in experiment [18]. The Activity is 160.43 s in experiment [19] and 164.56 s in experiment [20].

Turning to `C=CCCCCCCCCC1=NCC(c2ccc(Cl)cc2)CC(=O)O1` (stereo unspecified), the Activity amounted to 198 s in [1]; 185 s in experiment [2]; 155 s in experiment [3]; 55% in [4]; 50% in experiment [5]; 50% in experiment [6]. Also, the Activity in experiment [7] is given as 53%; in [8], 8.32 s; in experiment [9], 14.34 s; in experiment [10], 19.73 s; in experiment [11] it was 21.42 s; in experiment [21], 36.63 min. Moreover, the Activity stood at 55.33 min in [22]; 25.36 m in experiment [12]; 20.56 m in experiment [13]; 19.43 m in [14]; 18.56 m in experiment [15]; 222 s in experiment [16]. For the same compound, the Activity in experiment [17] was determined as 148.82 s; in [18] it was 118.32 s; in [19], 95.35 s; in [20], 95.45 s.

`CCCCCCCCCCCC1=NCC(c2ccc(Cl)cc2)CC(=O)O1` (stereo unspecified): the Activity in experiment [1] was found to be 188 s; in experiment [2], 178 s; in experiment [3], 145 s; in experiment [4] it was 45%; in experiment [5], 43%; in experiment [6], 40%. Moreover, the Activity in experiment [7] is 40%; in [8], 7.82 s; in [9], 13.21 s; in experiment [10], 18.56 s; in [11], 24.43 s; in experiment [21] it was 38.23 min. Also, the Activity in experiment [22] was 60.25 min; in experiment [12] it was 20.12 m; in experiment [13] it was 16.21 m; in experiment [14], 14.11 m; in experiment [15], 15.66 m; in [16], 232 s. Moreover, the Activity is given as 152.34 s in experiment [17], 114.73 s in experiment [18], 88.14 s in [19] and 72.45 s in experiment [20].

On to `O=C1CC(c2ccc(Cl)cc2)CN=C(Cc2ccccc2)O1` (stereo unspecified), for which the Activity in [1] is recorded as 185 s; in experiment [2] it was 0 s; in experiment [3], 0 s; in experiment [4] it was 27%; in experiment [5] it was 25%; in [6] it was 25%. In addition, the Activity in [7] was 22%; in experiment [8] it was 9.53 s; in experiment [9], 15.38 s; in experiment [10], 25.63 s; in experiment [11] it was 28.73 s; in [21], 42.12 min. The Activity was determined as 112.36 min in experiment [22]; 0 m in experiment [12]; 0 m in [13]; 0 m in [14]; 0 m in experiment [15]; 234 s in [16]. For the same compound, the Activity in [17] is 125.64 s; in experiment [18], 106.56 s; in [19], 70.34 s; in [20], 65.34 s.

For the compound `CCCCCCCCCCC1=NCC(c2ccc(Cl)cc2)CC(=O)O1` (stereo unspecified), the Activity in [1] was 300 s; in experiment [2] it was 300 s; in [3], 300 s; in experiment [4] it was 100%; in [5] it was 100%; in [6] it was 100%. The Activity in experiment [7] is reported as 100%; in experiment [8], 8.12 s; in experiment [9], 8.22 s; in experiment [10], 9.23 s; in experiment [11], 9.33 s; in experiment [12], 45.24 m. Further, the Activity is recorded as 43.46 m in [13]; 42.79 m in experiment [14]; 40.13 m in experiment [15]; 300 s in experiment [16]; 163.53 s in experiment [17]; 163.23 s in experiment [18]. Also, the Activity in experiment [19] came to 160.43 s; in experiment [20], 164.56 s.
